According to ChEMBL document CHEMBL4325910, “Design and synthesis of rosiglitazone-ferulic acid-nitric oxide donor trihybrids for improving glucose tolerance” (Eur J Med Chem, 2019):
The source made the active and inactive calls. The calls are words filed in the database; no cut-off is given here.

Tests used:
Platelet [1] = experiment: Antiplatelet activity in platelet rich plasma (unknown origin) assessed as inhibition of ADP-induced platelet aggregation at 1 mM relative to control; assay type: functional
Platelet [2] = experiment: Antiplatelet activity in platelet rich plasma (unknown origin) assessed as inhibition of ADP-induced platelet aggregation at 8 mM relative to control; assay type: functional
Platelet [3] = experiment: Antiplatelet activity in platelet rich plasma (unknown origin) assessed as inhibition of ADP-induced platelet aggregation at 0.8 mM relative to control; assay type: functional
3T3-L1 [4] = experiment: Induction of nitric oxide production in TNF-alpha-induced insulin resistant mouse 3T3L1 cells at 3 to 10 uM after 0.5 to 6 hrs by DAF-FM-2DA dye based fluorescence assay; assay type: functional, cell-based
Method in brief: (§1)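 Insulin-resistant 3T3-L1 adipocytes (TNF-α 4 ng/mL, 4 days) were treated for varying times, with or without 20 μM C-PTIO. Vehicle was DMSO 0.1% or NaOH 10 μM. Cells were washed in KRP, loaded with 10 μM DAF-FM-2DA in pH 7.4 PBS at 37 °C for 30 min, and read at Ex/Em 485/515 nm. Three experiments.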

Mus musculus = experiment: Antidiabetic activity in spontaneous db/db BKS.Cg-Dock7m +/+ Leprdb/J mouse assessed as decrease in blood glucose AUC at 10 to 20 mg/kg, po administered as daily dose via gavage for 18 days measured on day 12 up to 120 mins post glucose challenge by oral glucose tolerance test; assay type: functional, organism-based
Method in brief: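 Male db/db mice (BKS.Cg-Dock7m +/+ Leprdb/J), 6 weeks old on purchase, randomized, n=8 per group. Dosed by gavage in 0.5% CMC-Na daily for 18 consecutive days. Vehicle-dosed db/db and C57BL/6 mice served as model and control. Fasting glucose was read by glucometer every three days. On day 12, after an overnight fast, 2 g/kg glucose was given orally. Blood glucose was read at 0–120 min and AUC calculated. Mean ± SEM.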

3T3-L1 [5] = experiment: Inhibition of ROS production in TNF-alpha-induced insulin resistant mouse 3T3L1 cells at 3 to 10 uM after 48 hrs by DCFH-DA dye-based fluorescence assay; assay type: functional, cell-based
3T3-L1 [6] = experiment: Induction of nitric oxide production in TNF-alpha-induced insulin resistant mouse 3T3L1 cells at 3 to 10 uM after 0.5 to 6 hrs in presence of nitric oxide scavenger C-PTIO by DAF-FM-2DA dye-based fluorescence assay; assay type: functional, cell-based; method in brief: as §1
[7] = Metabolic stability in human liver microsomes after 2 hrs in presence of NADPH by HPLC analysis; assay type: ADME, Microsome; settings: read-out: Stability
Method in brief: (§2)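 Compound (100 mM DMSO stock) was added in triplicate to 0.1 M phosphate buffer pH 7.4 with 3.3 mM MgCl2 and human liver microsomes, then preincubated 5 min at 37 °C. NADPH (1.3 mM stock) was added and incubation continued 0, 0.5, 1, 2 or 6 h. Acetonitrile quench, then HPLC at 254 nm.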

[8] = Metabolic stability in simulated intestinal fluid at pH 6.8 measured after 6 hrs by HPLC analysis; assay type: ADME; settings: read-out: Stability
Method in brief: (§3)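 Gastric fluid was 1% pepsin in water, pH 1.5. Intestinal fluid was 1% trypsin with 0.68% KH2PO4, pH 6.8. Compound (100 mM DMSO stock) was diluted 1:1000 into each, in triplicate. Incubation was at 37 °C for 0, 2, 4, 6, 16 or 24 h. Acetonitrile (3 volumes) stopped it, then HPLC at 254 nm.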

Platelet [9] = experiment: Antiplatelet activity in platelet rich plasma (unknown origin) assessed as inhibition of ADP-induced platelet aggregation at 3.2 mM relative to control; assay type: functional
Platelet [10] = experiment: Antiplatelet activity in platelet rich plasma (unknown origin) assessed as inhibition of arachidonic acid-induced platelet aggregation at 0.1 mM relative to control; assay type: functional
[11] = Metabolic stability in simulated gastric fluid at pH 1.5 measured after 2 hrs by HPLC analysis; assay type: ADME; settings: read-out: Stability; method in brief: as §3
[12] = Metabolic stability in simulated gastric fluid at pH 1.5 measured after 4 hrs by HPLC analysis; assay type: ADME; settings: read-out: Stability; method in brief: as §3
[13] = Metabolic stability in human liver microsomes after 0.5 hrs in presence of NADPH by HPLC analysis; assay type: ADME, Microsome; settings: read-out: Stability; method in brief: as §2

Compound	inhibition at 1000 µM (Platelet [1]) [%]	inhibition at 8000 µM (Platelet [2]) [%]	inhibition at 800 µM (Platelet [3]) [%]	Activity (3T3-L1 [4])	Activity (Mus musculus)	inhibition (3T3-L1 [5])	Activity (3T3-L1 [6])	remaining at 2 h [7] [%]	remaining at 6 h [8] [%]	inhibition at 3200 µM (Platelet [9]) [%]	inhibition at 100 µM (Platelet [10]) [%]	remaining at 2 h [11] [%]	remaining at 4 h [12] [%]	remaining at 0.5 h [13] [%]
CN(CCOc1ccc(CC2SC(=O)NC2=O)cc1)c1ccccn1 (centres undefined) [ROSIGLITAZONE]	6.1	64												
CCN(CC)/[N+]([O-])=N/OCOC(=O)/C=C/c1ccc(OC(=O)OCN2C(=O)SC(Cc3ccc(OCCN(C)c4ccccn4)cc3)C2=O)c(OC)c1 (centres undefined)			26.2	Active	Active	Active	inactive	85.3	87.6	57.3	21.6	99.8	97	94.3
